# The RNAGym collection of RNA variant scans (doi:10.1126/science.aae0568)
# This sample holds only a part of the variants without activity.
# B1: tRNA (parent)
# chain: GUUCCGUUGGCGUAAUGGUAACGCGUCUCCCUCCUAAGGAGAAGACUGCGGGUUCGAGUCCCGUACGGAACG
# Variants of: B1
# Experiment: yeast fitness relative to wild type (ratio to wild type); higher = fitter; tRNA-Arg(CCU), competitive growth, 37 C, YPD
# Method in brief: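 The tRNA-Arg(CCU) gene variants were made by chemical synthesis with a 3% per-site mutation rate at 69 sites and inserted at the native genomic locus of Saccharomyces cerevisiae. After pooling, the strains were competed in YPD at 37°C for 24 hours in six parallel replicates. Gene amplicons from the start population and each end population were read by 100-nucleotide paired-end sequencing, and Darwinian fitness relative to wild type was taken from genotype frequency changes. Genotypes needed ≥ 100 starting reads, and estimates < 0.5 were set to 0.5.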
row,Variant,yeast fitness
1,U28G G50U C60G,≤ 0.5
2,C22A C24U U28A A37G,≤ 0.5
3,G9C A37G G41A,≤ 0.5
4,U3A C4U G25C G58C,≤ 0.5
5,A21U C34U A45G G50A,≤ 0.5
6,C34U G38A C61G,≤ 0.5
7,C30A G48A,1.06
8,C22U G58C,0.883
9,C4U C55U C61U,0.673
10,A20U A36G C55G G56A,≤ 0.5
11,A14U G23A C29G C46A C55G,0.57
12,C30U U54C,0.805
13,C4A G39C G41C,≤ 0.5
14,U2C A40G G68C,0.571
15,U7G U47A C61A,0.781
16,U16A C29G A42G C46G A65U,≤ 0.5
17,G23A C27A A57U,0.634
18,C5A C22U A57G,0.612
19,G17C U19A A36C A37U A65C,0.592
20,U13G G25A A69U,0.798
21,U54A C66A,0.528

row,Variant,yeast fitness
1,U13A C31G C46G A69U,0.624
2,A15U C22A G23A C24A G56C,≤ 0.5
3,U2C C49G A65G,0.594
4,C5U C24G A42C U53G,≤ 0.5
5,U53A C62U,0.827
6,C22G U47A U54A C61G,≤ 0.5
7,U8A G10C C27A G48A,≤ 0.5
8,A37G U53C G58A G68A,≤ 0.5
9,C4A U64G,0.641
10,G25A G68C,0.938
11,C29U A40C,0.815
12,C4G A14G G63A,≤ 0.5
13,G6C C61G,0.675
14,A40C C62G G63A,≤ 0.5
15,C11U U19A A42G,0.56
16,C5G U19G C22U U32C G56A A65C,≤ 0.5
17,A15U U16C G38C G39A A43C C60G A65C,≤ 0.5
18,C30G C31A,0.62
19,C22U U32C C46U U54G,0.593
20,U32A C60A,≤ 0.5
21,C24A A40C,0.658

row,Variant,yeast fitness
1,G10A A20C C27G A40G A70C,≤ 0.5
2,C33U G51A A57U,≤ 0.5
3,C11U G38A,1.02
4,U16A G18C G50A A57C,≤ 0.5
5,C4U A14C C29U A65G,0.765
6,A14U U26G G39C A70U,≤ 0.5
7,U3A G51C,≤ 0.5
8,C27G C46G A65G,0.631
9,A20U C27U U64C,0.954
10,C30U C46A G68C,0.704
11,U8A G18A G52A U59A G67C,≤ 0.5
12,G41A A65U,0.722
13,A36U G67C,0.602
14,C4G U13C A40U A42C C66U,≤ 0.5
15,A45U C49U,1.07
16,G10A C27G C33G G41C A65G G68A,≤ 0.5
17,C4A A42C,0.794
18,G25A C31U A37C G68U,≤ 0.5
19,A15C A21C A40C U59G C60G,≤ 0.5
20,U2A C4A G18C U47A C55U,0.793
21,C11G A20C,0.615

row,Variant,yeast fitness
1,C34U C46A C62U,0.682
2,C24U G50A,0.844
3,C4G U32A G38C,≤ 0.5
4,U26G U35A A69G A70G,0.732
5,G6A A21U C33U,0.525
6,G18C G23C G39A C55A,0.696
7,U28C G51A U59A A65C,≤ 0.5
8,A45G G63A,0.747
9,A36C C49U C55U C62G G68C,≤ 0.5
10,U2A U16A U19A C46U,0.714
11,U7A A21G C30G A36G C46G C66U,≤ 0.5
12,G6A A20G C31G C46U,0.58
13,U19C G56C,0.67
14,C31G C46G,1.04
15,C4A G63A A65U,≤ 0.5
16,G10C A15U C27A C49G U64A,≤ 0.5
17,G12C C27A C31G G52C,≤ 0.5
18,A21G A37G G39C C62U,≤ 0.5
19,C24A A57C C61G,≤ 0.5
20,G17U U28A C29G C33U C34G A42U,≤ 0.5
